Molecules are shown by their SMILES.

Data set [1] addresses T1, ATP-dependent translocase ABCB1 (Homo sapiens, UniProt P08183). As to the kind of experiment: Inhibition of human Pgp-mediated rhodamine 123 efflux expressed in mouse L5178Y cells assessed as fluorescence activity ratio at 2 uM after 10 mins by flow cytometric analysis. It is filed as cell-based. Put shortly:
(§1)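 PAR and MDR L5178Y cells at 2 × 10^6 cells/mL in serum-free McCoy's 5A, compound at 2 or 20 μM. Verapamil 22 μM as positive control, DMSO 2% as solvent control. After 10 min at room temperature, rhodamine-123 added (5.2 μM final) for 20 min at 37 °C. Cells washed twice, resuspended in PBS, and mean FL-1 of 20 000 cells read by flow cytometry. FAR = (MDR treated/untreated)/(PAR treated/untreated).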
On the technique in general: A flow cytometer gives signals particle by particle.

Data set [2] has as its system L5178Y. The data set can be described thus: Cytotoxicity against chemosensitive mouse L5178Y cells after 72 hrs by MTT assay. It is filed as cell-based. The procedure, abridged:
(§2)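 L5178Y parental and human MDR1-transfected mouse T-cell lymphoma cells grown in McCoy's 5A with 10% heat-inactivated horse serum at 37 °C, 5% CO2. Cells seeded at 1 × 10^5/mL and given 2-fold serial dilutions in duplicate wells for 72 h. MTT added for 4 h, then SDS overnight, OD 550 nm (ref 630). IC50 from curve fitting over three independent experiments. Selectivity index = IC50(PAR)/IC50(MDR).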
(In general: Tetrazolium dyes change colour on reduction, which living cells bring about.)

In data set [3] the target is T1, ATP-dependent translocase ABCB1. The data set can be described thus: Inhibition of human Pgp-mediated rhodamine 123 efflux expressed in mouse L5178Y cells assessed as fluorescence activity ratio at 20 uM after 10 mins by flow cytometric analysis. The data set is classed as cell-based. The procedure, abridged: as §1
The test system of data set [4] is P-glycoprotein 1 / MDR1 (Homo sapiens). The data set can be described thus: Selectivity index, ratio of IC50 for chemosensitive mouse L5178Y cells to IC50 for chemoresistant mouse L5178Y cells expressing human MDR1 gene.
Data set [5] relates to L5178Y. As to the kind of experiment: Toxicity against chemoresistant mouse L5178Y cells expressing human MDR1 gene at >40 uM after 10 mins by flow cytometric analysis. The data set is classed as cell-based. The procedure, abridged: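 Toxicity during the rhodamine-123 accumulation assay, tested at 2, 20, 40 and 80 μM, was judged from shifts in flow-cytometric forward scatter and side scatter.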

Data set [6] addresses T1, ATP-dependent translocase ABCB1. As to the kind of experiment: Inhibition of human Pgp expressed in mouse L5178Y cells assessed as potentiation of doxorubicin-induced cytotoxicity after 48 hrs by MTT assay. The data set is classed as cell-based. Put shortly: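 Checkerboard combination with doxorubicin (14.7–0.1 μM) across one axis and 2-fold dilutions of modifier on the other, at a fixed drug ratio. MDR L5178Y cells seeded at 2 × 10^5 cells/mL and incubated 48 h, growth read by MTT. Combination index from the Chou–Talalay median-effect equation at 50% inhibition, using the best combination ratio. CI <1 synergy, =1 additivity, >1 antagonism.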

Data set [7] deals with L5178Y. The data set can be described thus: Cytotoxicity against chemoresistant mouse L5178Y cells expressing human MDR1 gene after 72 hrs by MTT assay. It is filed as ADME, cell-based. Put shortly: as §2
Data set [8] addresses T1, ATP-dependent translocase ABCB1. The data set can be described thus: Inhibition of human Pgp-mediated rhodamine 123 efflux expressed in mouse L5178Y cells assessed as reversal of chemoresistance after 10 mins by flow cytometric analysis. The data set is classed as cell-based. The procedure, abridged: (§3)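 MDR L5178Y cells preincubated 10 min with compound, then loaded with rhodamine-123 (5.2 μM final) for 20 min at 37 °C and read by flow cytometry. The percentage of cells reverted to a chemosensitive phenotype was obtained by Overton cumulative histogram subtraction, channel by channel.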

In data set [9] the target is P-gp (ABCB1) (Homo sapiens, UniProt P08183). The data set can be described thus: Inhibition of human Pgp expressed in mouse L5178Y cells assessed as reversal of chemoresistance at 20 uM after 10 mins by flow cytometric analysis. It is filed as cell-based. The procedure, abridged:
as §3

T1 sequence (P08183 whole entry): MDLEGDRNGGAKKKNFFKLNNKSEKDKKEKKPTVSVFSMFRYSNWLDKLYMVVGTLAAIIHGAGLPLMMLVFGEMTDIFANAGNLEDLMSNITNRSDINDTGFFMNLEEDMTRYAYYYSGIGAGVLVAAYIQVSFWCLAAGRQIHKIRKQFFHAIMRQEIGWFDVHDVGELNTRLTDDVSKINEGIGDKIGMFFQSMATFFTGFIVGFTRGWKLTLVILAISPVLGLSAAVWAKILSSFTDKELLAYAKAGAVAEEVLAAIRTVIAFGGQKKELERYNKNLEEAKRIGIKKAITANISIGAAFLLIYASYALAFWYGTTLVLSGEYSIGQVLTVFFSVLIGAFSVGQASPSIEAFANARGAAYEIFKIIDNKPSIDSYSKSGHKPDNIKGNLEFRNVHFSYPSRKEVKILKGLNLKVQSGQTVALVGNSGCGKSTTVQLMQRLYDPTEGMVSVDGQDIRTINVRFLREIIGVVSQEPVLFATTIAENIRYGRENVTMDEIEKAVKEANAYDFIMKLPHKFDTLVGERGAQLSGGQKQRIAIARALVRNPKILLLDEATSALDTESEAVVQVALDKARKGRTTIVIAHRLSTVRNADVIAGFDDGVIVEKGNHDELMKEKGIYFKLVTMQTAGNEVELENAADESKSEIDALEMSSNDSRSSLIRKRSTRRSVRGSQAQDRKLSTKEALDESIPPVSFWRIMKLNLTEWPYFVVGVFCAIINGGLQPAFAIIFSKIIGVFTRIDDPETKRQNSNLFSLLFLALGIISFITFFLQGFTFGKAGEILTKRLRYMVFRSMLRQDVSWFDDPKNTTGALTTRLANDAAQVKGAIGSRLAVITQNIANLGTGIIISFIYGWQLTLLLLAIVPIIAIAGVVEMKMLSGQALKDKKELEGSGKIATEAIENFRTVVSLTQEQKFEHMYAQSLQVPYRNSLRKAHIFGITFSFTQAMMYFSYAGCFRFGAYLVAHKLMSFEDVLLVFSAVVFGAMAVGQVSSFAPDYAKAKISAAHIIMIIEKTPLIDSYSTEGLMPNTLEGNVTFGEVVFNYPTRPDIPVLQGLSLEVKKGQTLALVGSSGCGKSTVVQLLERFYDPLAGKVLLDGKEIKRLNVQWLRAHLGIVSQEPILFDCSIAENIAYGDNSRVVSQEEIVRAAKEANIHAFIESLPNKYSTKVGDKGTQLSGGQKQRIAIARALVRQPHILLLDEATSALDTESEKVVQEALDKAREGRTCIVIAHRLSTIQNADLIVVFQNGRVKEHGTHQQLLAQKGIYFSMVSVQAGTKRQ
Chain of P-gp (ABCB1) (P08183 whole entry): as above

As for `CCC(CC)C(=O)O[C@H]1[C@@H](C)C[C@]2(OC(C)=O)C(=O)/C(C)=C/[C@@H]3[C@H](CC/C(C)=C/[C@@H]12)C3(C)C` [JOLKINOATE F], the values for the Ratio in [1] and in data set [3] were 4.99 and 77.25, respectively. Also, the IC50 worked out at 14.3 µM in data set [2] and 14.7 µM in data set [7]. Further, the selectivity ratio in [4] turned out to be 1. In addition, the Activity entry in data set [5] is “Toxic”. Moreover, the CI in data set [6] came out at 0.25.
For `CCCCC(CC)C(=O)O[C@H]1[C@@H](C)C[C@]2(OC(C)=O)C(=O)/C(C)=C/[C@@H]3[C@H](CC/C(C)=C/[C@@H]12)C3(C)C` (stereo not given in full) [JOLKINOATE G], the results for the Ratio in data set [1] and in data set [3] were 10.55 and 52.66, respectively. Also, the results for the 50% inhibitory concentration (IC50) in data set [2] and in data set [7] were 20.6 µM and 48.9 µM, respectively. Besides, the selectivity ratio in data set [4] was found to be 0.4. The Activity entry in [5] was “Toxic”. The CI in data set [6] turned out to be 0.31.
With `CCCC(C)C(=O)O[C@H]1[C@@H](C)C[C@]2(OC(C)=O)C(=O)/C(C)=C/[C@@H]3[C@H](CC/C(C)=C/[C@@H]12)C3(C)C` (stereo not given in full) [JOLKINOATE E], the Ratio stood at 7.14 in data set [1] and 12.13 in data set [3]. Further, the results for the IC50 in [2] and in data set [7] were 17.2 µM and 18.8 µM, respectively. Further, the selectivity ratio in [4] turned out to be 0.9. Also, in data set [5], the Activity result is reported as “Toxic”. In [6], the CI is on record as 0.23.
In the case of `CC(=O)O[C@]12C[C@H](C)[C@H](O)[C@@H]1/C=C(\C)CC[C@H]1[C@@H](/C=C(\C)C2=O)C1(C)C` [JOLKINOL D], the Ratio in [1] is 0.79; in data set [3], 0.92. For the same compound, the IC50 in data set [2] was 89.9 µM; in data set [7], 99.7 µM. The selectivity ratio in [4] worked out at 0.9. Further, the CI in [6] is on record as 0.26.
As for `C/C1=C\[C@H]2[C@@H](O)[C@@H](C)C[C@]2(O)C(=O)/C(C)=C/[C@@H]2[C@H](CC1)C2(C)C` [JOLKINODIOL], the Ratio was 0.84 in [1] and 3.38 in data set [3]. Further, the values for the concentration for half-maximal inhibition (IC50) in data set [2] and in [7] were 36.4 µM and 48.9 µM, respectively. Besides, the selectivity ratio in [4] worked out at 0.7. In data set [6], the CI was 0.65.
For the compound `CCCC(=O)O[C@H]1[C@@H](C)C[C@]2(OC(C)=O)C(=O)/C(C)=C/[C@@H]3[C@H](CC/C(C)=C/[C@@H]12)C3(C)C` [JOLKINOATE C], the Ratio in data set [1] is given as 5.15; in data set [3], 107.89. Further, the concentration for half-maximal inhibition (IC50) stood at 24 µM in data set [2] and 26.8 µM in data set [7]. In addition, in data set [4], the selectivity ratio worked out at 0.9. Moreover, the Activity result in data set [5] was “Toxic”. In addition, in data set [6], the CI is listed as 0.39.
Consider `CC(=O)O[C@]12C[C@H](C)[C@H](OS(=O)(=O)c3ccccc3)[C@@H]1/C=C(\C)CC[C@H]1[C@@H](/C=C(\C)C2=O)C1(C)C` [JOLKINOATE M], for which the Ratio in data set [1] was 16.06; in data set [3] it was 52.77. Further, the IC50 in data set [2] turned out to be 12.1 µM; in [7], 15 µM. In data set [4], the selectivity ratio is 0.8. For the same compound, in data set [8], the “inhibition (INH)” value is listed as “Dose-dependent effect”. Moreover, in [6], the CI amounted to 0.21.
As to `CCC(=O)O[C@H]1[C@@H](C)C[C@]2(OC(C)=O)C(=O)/C(C)=C/[C@@H]3[C@H](CC/C(C)=C/[C@@H]12)C3(C)C` [JOLKINOATE B], the values for the Ratio in [1] and in data set [3] were 2.95 and 30.64, respectively. Besides, the 50% inhibitory concentration (IC50) was 18.3 µM in data set [2] and 22.2 µM in data set [7]. The selectivity ratio in [4] was determined as 0.8. Moreover, the Activity result in data set [5] is “Toxic”. Further, the CI in data set [6] is on record as 0.34.
Consider `COc1ccc(C(=O)O[C@H]2[C@@H](C)C[C@]3(OC(C)=O)C(=O)/C(C)=C/[C@@H]4[C@H](CC/C(C)=C/[C@@H]23)C4(C)C)cc1` [JOLKINOATE K], for which the Ratio in [1] amounted to 28.09; in [3], 109.17. The inhibition at 10 min, 20 µM in [9] amounted to 95%. Moreover, the IC50 in [2] is 21.7 µM; in data set [7] it was 32.7 µM. For the same compound, in data set [4], the selectivity ratio was determined as 0.7. In addition, the “inhibition (INH)” value in data set [8] is reported as “Dose-dependent effect”. Also, the CI in data set [6] is on record as 0.3.
For the compound `CC(=O)O[C@]12C[C@H](C)[C@H](OC(=O)c3ccccc3)[C@@H]1/C=C(\C)CC[C@H]1[C@@H](/C=C(\C)C2=O)C1(C)C` [JOLKINOATE I], the Ratio in data set [1] was determined as 24.15; in data set [3], 84.22. Further, in data set [9], the inhibition at 10 min, 20 µM was 70.2%. The values for the 50% inhibitory concentration (IC50) in data set [2] and in data set [7] were 34.7 µM and 33.1 µM, respectively. Besides, in data set [4], the selectivity ratio worked out at 1. In [8], the “inhibition (INH)” value is on record as “Dose-dependent effect”. For the same compound, the CI in data set [6] worked out at 0.35.
With `CC(=O)O[C@H]1[C@@H](C)C[C@]2(OC(C)=O)C(=O)/C(C)=C/[C@@H]3[C@H](CC/C(C)=C/[C@@H]12)C3(C)C` [JOLKINOATE A], the Ratio came to 1.16 in [1] and 33.76 in [3]. In addition, the IC50 in data set [2] turned out to be 38.2 µM; in data set [7], 60.4 µM. Also, in data set [4], the selectivity ratio was 0.6. Also, in [6], the CI was 0.18.
On to `CC(=O)O[C@]12C[C@H](C)[C@H](OC(=O)c3ccc(C)cc3)[C@@H]1/C=C(\C)CC[C@H]1[C@@H](/C=C(\C)C2=O)C1(C)C` [JOLKINOATE J], for which the Ratio in data set [1] turned out to be 21.11; in [3], 56.88. Further, the concentration for half-maximal inhibition (IC50) in data set [2] was 41.2 µM; in [7] it was 45.1 µM. Moreover, the selectivity ratio in data set [4] was determined as 0.9. Moreover, the “inhibition (INH)” value in [8] is recorded as “Dose-dependent effect”. The CI in data set [6] is reported as 0.26.
As for `CC(=O)O[C@]12C[C@H](C)[C@H](OC(=O)c3cccc(C(F)(F)F)c3)[C@@H]1/C=C(\C)CC[C@H]1[C@@H](/C=C(\C)C2=O)C1(C)C` [JOLKINOATE L], the Ratio in data set [1] was 9.32; in data set [3], 28.66. For the same compound, the IC50 in [2] is 44 µM; in data set [7] it was 52.6 µM. Moreover, in data set [4], the selectivity ratio was 0.8. Besides, in data set [6], the CI came out at 0.27.
On to `CCCCCCCCCCCC(=O)O[C@H]1[C@@H](C)C[C@]2(OC(C)=O)C(=O)/C(C)=C/[C@@H]3[C@H](CC/C(C)=C/[C@@H]12)C3(C)C` [JOLKINOATE D], for which the Ratio in [1] was determined as 1.74; in data set [3], 25.69. Moreover, the IC50 in [2] turned out to be 38.7 µM; in data set [7], 60.3 µM. The selectivity ratio in [4] came out at 0.6. Also, the CI in [6] stood at 2.02.

Broadly, the IC50 is the concentration that gives 50% inhibition. A word on the inhibition: it is the change of the read-out against control, counted positive when it falls.
